Screening results from PubChem.
In the library only some 3% were active in any assay of this set; here they are far more common.
SR-BI HDL uptake: inhibitors of mouse SR-BI mediated HDL lipid uptake | Q61009 | ldlA[mSR-BI] CHO cells, DiI-HDL uptake fluorescence, 3 h | inhibition, % at 12.5 µM | hit rate 0.96% among 320,000;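 active = mean replicate inhibition of at least 70% and a set share of replicates each scoring 70 or more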
SR-BI uptake up: activators of SR-BI mediated HDL lipid uptake; CHO ldlA[mSR-BI] cells, DiI-HDL uptake fluorescence, 3 h; 100 = double the neutral-control signal; activation, % at 12.5 µM; hit rate 0.096% among 320,000; AID 504775;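 active = mean replicate activation of at least 60% and every replicate at or above 60%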
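Test system: SR-BI-overexpressing, LDLR-lacking CHO cells; Medium: Ham's F12 with 0.5% BSA, HEPES 25 mM, pH 7.4; Schedule: 3 h, 37 °C; Technique: bottom-read fluorescence, 550/595 nm.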
FID counter: fluorescent intercalator displacement, NS3 helicase counter-screen; inhibition, % at 7.9 µM; AID 1845; hit rate 0.17% among 290,000; DNA fluorescent intercalator displacement, fluorescence; in the data active = inhibition above about 37%;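 also: higher means more ethidium bromide displaced from hairpin DNA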
ANO1 block: mouse TMEM16A channel inhibition, primary screen. HEK293 TMEM16A/YFP iodide influx fluorescence, ionomycin. hit rate 1.2% among 310,000. normalized B-score (activity score, 25-100; higher = stronger inhibition) at 10 µM. Q8BHY3;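 active = ratio plate-corrected score three or more library SD toward inhibition, starting fluorescence score within five deviations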;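 also: score derived from kinetic fluorescence span divided by baseline fluorescence per well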
Kir21 inh: blocks the mouse Kir2.1 inward-rectifier potassium channel | HEK293-Kir2.1, FluxOR thallium flux fluorescence; active compounds read low | hit rate 0.85% among 310,000 | B-score at 10 µM;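 active = fluorescence ratio B-score at or below minus 3 SD of library scores, with starting-brightness B-score within 2 SD, cut at about -4.2 in these data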;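 also: channel flux triggered by added potassium and thallium sulfate stimulus; B-score of peak minus minimum fluorescence over baseline after thallium stimulus; more negative B-score means stronger Kir2.1 block with less thallium influx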
TMEM16A act: activators or potentiators of mouse TMEM16A chloride channel; Q8BHY3; AID 623877; hit rate 0.3% among 340,000; B-score at 10 µM; HEK293 TMEM16A/YFP-H148Q/I152L, iodide quench fluorescence; active compounds read low;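 active = fluorescence-ratio B-score plate-corrected deviation score at least 3 library SD below zero, with starting fluorescence score within 5 deviations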;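 also: channel opened by trigger with iodide after compound preincubation; score built on the fluorescence ratio of max minus min over baseline; more negative score means more quench and so TMEM16A activation or potentiation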
TMEM16A reconf: reconfirmed blocker of mouse TMEM16A calcium-activated chloride channel. shares compounds with ANO1 block. inhibition, % at 10 µM. hit rate 39% among 2,300. HEK293 TMEM16A/YFP-H148Q, iodide quench fluorescence; ionomycin added to raise cell calcium;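 active = mean duplicate percent inhibition, scaled so buffer wells are 0 and the reference blocker 100, over three buffer SD above buffer mean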
TMEM16A Ca cntr: alters calcium mobilization in TMEM16A HEK293 cells, counter-screen; calcium response (% of ionomycin), % at 10 µM; hit rate 2% among 2,300; TMEM16A/YFP HEK293, Fluo4 calcium mobilization; shares compounds with ANO1 block;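 active = duplicate-averaged calcium signal over 20% of the ionomycin maximum, relative to buffer baseline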;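 also: each well's signal is peak minus trough fluorescence divided by its pre-addition baseline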
YFP-HEK293 quench: acts in parental YFP-HEK293 cells lacking TMEM16A, counter-screen; iodide YFP quench, ionomycin; shares compounds with ANO1 block; YFP ratio F(max-min)/F0 at 10 µM; AID 652233; 2,300 tested, under 10 active;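 active = yellow fluorescent protein signal ratio exceeding the buffer control mean by over 5 SD of those controls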;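 also: ratio is mean of duplicate wells from kinetic YFP trace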
ClC-1 rat inh: rat ClC-1 inhibition, TMEM16A specificity screen. shares compounds with ANO1 block. CHO ClC-1-YFP, iodide influx fluorescence quench; iodide control reads 0, buffer control 100. ratio percent, % at 10 µM. 2,300 tested, under 10 active;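 active = duplicate-mean ratio percent above the mean of iodide-only control wells, which defines zero, plus 5 of their SD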;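 also: higher percent means stronger block of ClC-1 iodide influx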
Target sequence (P35524 whole entry, looked up): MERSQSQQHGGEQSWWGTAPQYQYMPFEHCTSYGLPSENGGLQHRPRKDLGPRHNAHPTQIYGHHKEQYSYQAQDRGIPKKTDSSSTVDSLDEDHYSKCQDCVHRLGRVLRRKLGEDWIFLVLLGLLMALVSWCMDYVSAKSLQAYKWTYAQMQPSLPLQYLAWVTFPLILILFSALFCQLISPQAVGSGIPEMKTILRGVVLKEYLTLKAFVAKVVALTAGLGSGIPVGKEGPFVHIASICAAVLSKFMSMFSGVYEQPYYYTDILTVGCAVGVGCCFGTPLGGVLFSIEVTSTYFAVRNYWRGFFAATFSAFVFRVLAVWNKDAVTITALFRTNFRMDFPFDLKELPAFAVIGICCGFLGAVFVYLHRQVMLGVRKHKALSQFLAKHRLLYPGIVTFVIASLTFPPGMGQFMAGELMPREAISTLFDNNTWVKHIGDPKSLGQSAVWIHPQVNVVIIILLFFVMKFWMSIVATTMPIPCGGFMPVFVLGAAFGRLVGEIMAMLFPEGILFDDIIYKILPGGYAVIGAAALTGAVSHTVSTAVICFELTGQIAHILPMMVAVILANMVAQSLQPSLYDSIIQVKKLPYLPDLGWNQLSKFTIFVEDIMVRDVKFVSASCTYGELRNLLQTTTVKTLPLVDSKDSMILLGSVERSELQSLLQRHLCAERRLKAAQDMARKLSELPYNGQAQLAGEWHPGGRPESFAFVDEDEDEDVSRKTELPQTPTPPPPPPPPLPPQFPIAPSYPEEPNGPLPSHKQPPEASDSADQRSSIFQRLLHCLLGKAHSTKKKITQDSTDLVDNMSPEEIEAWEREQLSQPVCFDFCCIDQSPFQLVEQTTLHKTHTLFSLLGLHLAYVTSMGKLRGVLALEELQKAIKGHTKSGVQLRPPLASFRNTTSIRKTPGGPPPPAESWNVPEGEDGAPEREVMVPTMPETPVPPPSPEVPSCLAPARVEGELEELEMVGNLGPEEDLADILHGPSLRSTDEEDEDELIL
Numbers stand for hits; i = inactive; nt = no result given.

SMILES	SR-BI HDL uptake	SR-BI uptake up	FID counter	ANO1 block	Kir21 inh	TMEM16A act	TMEM16A reconf	TMEM16A Ca cntr	YFP-HEK293 quench	ClC-1 rat inh
Cc1onc(-c2ccccc2)c1C(=O)NC(=S)NNC(=O)c1ccncc1	i	i	i	i	i	i	nt	nt	nt	nt
Cc1ccccc1OCC(=O)OCC(=O)c1c[nH]c2ccccc12	i	i	nt	nt	nt	i	nt	nt	nt	nt
O=C(NC1CCCC1)c1cc(COc2ccc3ncccc3c2)on1	i	i	i	25	i	i	i	i	i	i
COc1cc(/C=C2/CCC/C(=C\c3cc(O)c(OC)c(Cl)c3)C2=O)cc(Cl)c1O	i	i	i	i	i	i	i	i	i	i
O=C(/C=C/c1ccc(Cl)cc1)N1CCN(Cc2ccccc2)CC1	i	i	i	i	i	i	nt	nt	nt	nt
Nc1nonc1-n1nnc(C(=O)N/N=C/c2ccccc2Cl)c1CN1CCOCC1	i	i	i	i	i	i	nt	nt	nt	nt
Cc1nn(-c2ccccc2)c(C)c1/C=N\N1CCN(c2ccc(Cl)cc2)CC1	79.9	i	i	25	i	i	i	i	i	i
Cc1ccc(Nc2cc(C)nc3ncnn23)c(C)c1	i	i	i	i	i	i	nt	nt	nt	nt
CCOC(=O)c1c(NS(=O)(=O)c2ccc(Br)cc2)sc2c1CCC2	i	i	i	100	i	i	70%	i	i	i
CCC(C)n1c(C)nc2c(c1=O)c1nc3ccccc3nc1n2CCC1=CCCCC1 (stereo unspecified)	i	i	i	25	i	i	22%	i	i	i
COc1cc(CN(C)CC(=O)c2[nH]c(C)c(C(C)=O)c2C)ccc1OC(F)F	i	i	i	25	i	i	17%	i	i	i
CN(C)S(=O)(=O)c1cc(NC(=O)COC(=O)Cc2cccc3ccccc23)ccc1Cl	i	i	i	25	i	i	i	i	i	i
CC(C)C1Cc2c(sc3[nH]c(=S)n(Cc4ccccc4)c(=O)c23)CO1 (stereo unspecified)	i	i	i	100	i	i	i	i	i	i
CCC(C)N(C(=O)CSc1nnc(-c2cccs2)n1C1CC1)C1CCS(=O)(=O)C1 (stereo unspecified)	i	i	nt	nt	nt	i	nt	nt	nt	nt
CCOc1cc(C)cc2oc(=O)cc(-c3ccccc3)c12	i	i	i	25	i	i	i	i	i	i
CCOC(=O)C1=C(CSc2nc(-c3ccccc3)ccc2C#N)OC(N)=C(C#N)C1c1ccccc1 (stereo unspecified)	i	i	i	i	i	i	i	i	i	i
CC(NC(=O)Cn1cnnn1)C12CC3CC(CC(C3)C1)C2 (stereo unspecified)	i	i	i	100	i	i	i	i	i	i
CC1=CC(C)(C)N(C(=O)c2ccc(F)cc2)c2cc3c(cc21)OCO3	i	i	i	100	i	i	58%	i	i	i
CC(C)[C@H](NC(=O)c1ccccc1)C(=O)OCC(=O)c1ccc(S(=O)(=O)N2CCCCC2)cc1	i	i	nt	i	i	i	nt	nt	nt	nt
CC(=O)Nc1ccc(S(=O)(=O)N2CCN(S(=O)(=O)c3ccc(F)c(F)c3F)CC2)cc1	nt	nt	i	i	i	i	nt	nt	nt	nt
CCNC(=O)CC1C(=O)N(c2ccc(F)cc2)C(=O)N1Cc1ccccn1 (stereo unspecified)	i	i	i	100	i	i	i	i	i	i
COc1ccc(/C=N/NC(=O)c2ccoc2C)cc1COc1c(C)cccc1C	i	i	i	i	i	i	i	i	i	i
COc1cc(-c2noc(C)c2C#Cc2ccsc2)cc(OC)c1OC	i	i	i	100	i	i	28%	i	i	i
CCc1cc(-c2[nH]ncc2-c2ccc(OC)cc2)c(O)cc1O	i	i	i	i	i	i	nt	nt	nt	nt
CCCc1cc(C(=O)NNC(=S)NCc2ccccc2)cs1	i	i	i	100	i	i	i	i	i	i
SMILES	SR-BI HDL uptake	SR-BI uptake up	FID counter	ANO1 block	Kir21 inh	TMEM16A act	TMEM16A reconf	TMEM16A Ca cntr	YFP-HEK293 quench	ClC-1 rat inh
Cc1cc(C(F)(F)F)nc(-n2cc(-c3ccccc3)nn2)n1	i	i	i	i	i	i	nt	nt	nt	nt
Cn1c(=O)[nH]c(=O)c2c1nc1n2CC(COc2ccc3ccccc3c2)O1 (stereo unspecified)	i	i	i	i	i	i	nt	nt	nt	nt
COc1ccccc1-n1c(CNC(=O)c2ccc(S(=O)(=O)N3CCCCC3)cc2)n[nH]c1=S	i	i	i	i	i	i	nt	nt	nt	nt
CCCCN(Cc1cc2cc(OC)ccc2[nH]c1=O)S(=O)(=O)c1ccc(C)cc1	i	i	i	25	i	i	29.0%	i	i	i
O=c1[nH]c2ccccc2nc1/C=C/c1ccc(F)cc1	i	i	i	i	i	i	i	i	i	i
CC12CC3(C)CC(C)(C1)CC(C(=O)NC1=NCCS1)(C2)C3	i	i	i	25	i	i	i	i	i	i
CNc1ccccc1C(C)(C)c1cc(-c2cccc(OC)c2)no1	i	i	i	25	i	i	23%	i	i	i
O=C(c1cccc(C(=O)N(c2ccccn2)C2CCCCC2)c1)N(c1ccccn1)C1CCCCC1	i	i	i	i	i	i	nt	nt	nt	nt
CCOc1ccc(S(=O)(=O)N2CCN(C(=O)c3cc4ccccc4o3)CC2)cc1	i	i	nt	nt	nt	i	nt	nt	nt	nt
CC1CCC(NC(=O)c2cc(S(=O)(=O)N(C)C)ccc2N2CCCC2)CC1 (stereo unspecified)	i	i	nt	i	i	i	nt	nt	nt	nt
Cc1ccc(C)c(N2CCN(S(=O)(=O)c3ccc4c(c3)CC(C)N4C(=O)C3CC3)CC2)c1 (stereo unspecified)	i	i	i	i	i	i	i	i	i	i
CC1(C)Cc2c(sc(NC(=O)c3ccccc3Cl)c2C(=O)O)CO1	i	i	i	i	i	i	nt	nt	nt	nt
CN1/C(=C\C(=O)COC(=O)CNC(=O)c2ccc3ccccc3c2)C(C)(C)c2ccccc21	i	i	i	i	i	i	30%	i	i	i
COCCOC(=O)c1c(C)oc2ccc(NS(=O)(=O)c3ccccc3)cc12	i	i	i	i	i	i	nt	nt	nt	nt
Cc1cc(C)nc(N2N=C(C(C)(C)C)CC2=O)n1	i	i	i	i	i	i	i	i	i	i
COC(=O)c1cn(CCOc2ccccc2OC)c2ccccc12	i	i	i	25	i	i	i	i	i	i
O=C(NC1CCC(CC2CCC(NC(=O)C(Cl)Cl)CC2)CC1)C(Cl)Cl (stereo unspecified)	i	i	i	i	i	i	nt	nt	nt	nt
